Measurements gathered from unrelated publications.
Compare with care: the assays were run in different laboratories.
Observed: haemolysis
Species: human

Compound	setting	haemolysis [%]
Fc1ccc(-c2csc(NN=Cc3cccs3)n2)cc1	10 µM, 30 min, pH 7.4	11.4
O=C(O)CN(CCN(CC(=O)O)CC(=O)O)CC(=O)O	200 µM, 1 h, pH 7.2	≤ 1
Cc1ccc(C=NNc2nc(-c3ccc(F)cc3)cs2)c(Br)c1	100 µM, 30 min, pH 7.4	31.6
C=C1CC[C@@H]2C(C)(C)CCC[C@@]2(C)[C@@H]1CC/C(C)=C/C(=O)OC	500 µg/mL, 3 h	50
NCCc1ccc(Oc2ccc(-c3noc(-c4ccc(O)cc4)n3)cc2)cc1	4 µg/mL, 1 h	2.5
C[C@@H]1[C@H](O)[C@@H](C)/C=C/C=C/C=C/C=C/C=C/C=C/C=C/[C@H](O[C@@H]2O[C@H](C)[C@@H](O)[C@H](N)[C@@H]2O)C[C@@H]2O[C@](O)(C[C@@H](O)C[C@@H](O)[C@H](O)CC[C@@H](O)C[C@@H](O)CC(=O)O[C@H]1C)C[C@H](O)[C@H]2C(=O)O	8 µg/mL, 1 h	102
c1ccc(CN(CCN(Cc2ccccn2)Cc2ccccn2)Cc2ccccn2)nc1	200 µM, 1 h, pH 7.2	≤ 1
C=C1CC[C@@H]2[C@](C)(CCC[C@]2(C)C(=O)O)[C@H]1CC/C(C)=C/C(=O)O	350 µg/mL, 3 h	50
COc1c(F)cccc1C=NNc1nc(-c2ccc(F)cc2)cs1	50 µM, 30 min, pH 7.4	20
CCCCCCCCCCCCNCc1ccc(CNC(=O)c2csc3nc[nH]c(=O)c23)cc1	100 µM, 1 h	~3
Cc1ccc(C=NNc2nc(-c3ccc(F)cc3)cs2)o1	10 µM, 30 min, pH 7.4	1.2
OC(Cn1cncn1)(Cn1cncn1)c1ccc(F)cc1F	2 µg/mL, 1 h	3.79
CCN(CC)CCCC(C)Nc1ccnc2cc(Cl)ccc12 (stereo not shown)	100 mM, 45 min	28.7
